For 4 compounds, MBC results are on record in ChEMBL document CHEMBL1145494, “Covalent dimer species of beta-defensin Defr1 display potent antimicrobial activity against multidrug-resistant bacterial pathogens” (2007).

In brackets after ≈: the same amount, converted by molar mass. Residues, ends and D or L forms follow the SMILES beside them. Some results are limits rather than exact numbers.

The subject of test [1] is Stenotrophomonas maltophilia. Kind of test: Antibacterial activity against ciprofloxacin, meropenem and colistin-resistant Stenotrophomonas maltophilia C3625. Type of test: functional. The method, boiled down:
(§1)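 Bacteria grown to mid-log phase in Iso-Sensitest broth, diluted to 1 × 10^6 to 5 × 10^6 CFU/ml in 10 mM potassium phosphate, pH 7.4, with 1% (vol/vol) Iso-Sensitest broth. Peptide dilutions incubated with 100 μl of cells (1 × 10^5 to 5 × 10^5 CFU) at 37°C for 3 h. 10-fold dilutions plated and CFU counted next day. MBC = concentration giving >99.99% kill of inoculum. Triplicate on three occasions, mean taken.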

The subject of test [2] is Staphylococcus aureus. Kind of test: Antibacterial activity against Staphylococcus aureus ATCC 25923. The test is classed as functional. The method, boiled down: (§2)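 Mid-log cultures grown in Iso-Sensitest broth, diluted to 1 × 10^6 to 5 × 10^6 CFU/ml in 10 mM potassium phosphate with 1% (vol/vol) Iso-Sensitest broth, pH 7.4. Peptide at various concentrations was incubated with 1 × 10^5 to 5 × 10^5 CFU in 100 μl at 37°C for 3 h. 10-fold dilutions were plated and CFU counted next day. MBC was taken as >99.99% killing of the inoculum, as the mean of triplicates on three independent occasions.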

The test system of test [3] is Escherichia coli. Kind of test: Antibacterial activity against Escherichia coli ATCC 25922. The test is classed as functional. In outline: as §2
For test [4], the system named is Staphylococcus aureus. The test is described as follows: Antibacterial activity against ciprofloxacin and methicillin-resistant Staphylococcus aureus J2918.
The test system of test [5] is Pseudomonas aeruginosa. The test is described as follows: Antibacterial activity against tobramycin-resistant Pseudomonas aeruginosa C4269. Type of test: functional. In outline: as §1
For test [6], the system named is Pseudomonas aeruginosa. The test is described as follows: Antibacterial activity against meropenem and colistin-resistant Pseudomonas aeruginosa C3425. Type of test: functional. In outline: as §1
For test [7], the system named is Pseudomonas aeruginosa. Kind of test: Antibacterial activity against meropenem and tobramycin-resistant Pseudomonas aeruginosa C3781. The test is classed as functional. The method, boiled down: as §1
In test [8] the test system is Pseudomonas aeruginosa. Kind of test: Antibacterial activity against Pseudomonas aeruginosa PAO1. Type of test: functional. The method, boiled down: as §1
The test system of test [9] is Stenotrophomonas maltophilia. The test is described as follows: Antibacterial activity against ciprofloxacin and meropenem-resistant Stenotrophomonas maltophilia C3626.
Test [10] relates to Stenotrophomonas maltophilia. Kind of test: Antibacterial activity against ciprofloxacin, meropenem and tobramycin-resistant Stenotrophomonas maltophilia C1980. Type of test: functional. The method, boiled down:
as §1

For test [11], the system named is Acinetobacter baumannii. The test is described as follows: Antibacterial activity against Acinetobacter baumannii ATCC 19606. Type of test: functional. In outline:
as §2

Test [12] concerns Burkholderia cepacia. The test is described as follows: Antibacterial activity against Burkholderia cepacia ATCC 25416. Type of test: functional. In outline:
as §2

Test [13] concerns Ralstonia pickettii. Kind of test: Antibacterial activity against Ralstonia pickettii R4050/C3079. Type of test: functional. The method, boiled down: as §2
Test [14] deals with Pseudomonas aeruginosa. Kind of test: Antibacterial activity against tobramycin-resistant Pseudomonas aeruginosa H183. The test is classed as functional. In outline: as §1
For test [15], the system named is Enterococcus faecalis. Kind of test: Antibacterial activity against Enterococcus faecalis ATCC 700802. The test is classed as functional. In outline:
as §2

The test system of test [16] is Bordetella bronchiseptica. The test is described as follows: Antibacterial activity against Bordetella bronchiseptica J3083. The test is classed as functional. The method, boiled down: as §2
Test [17] deals with Cupriavidus necator. Kind of test: Antibacterial activity against Ralstonia eutropha ATCC 17697. The test is classed as functional. The method, boiled down:
as §2

Test [18] relates to Candida albicans. Kind of test: Antifungal activity against Candida albicans J2922. The test is classed as functional.
Test [19] deals with Burkholderia cenocepacia. Kind of test: Antibacterial activity against Burkholderia cenocepacia ATCC BAA-245. The test is classed as functional. In outline: as §2
Test [20] has as its system Stenotrophomonas maltophilia. Kind of test: Antibacterial activity against meropenem and tobramycin-resistant Stenotrophomonas maltophilia C3627. The test is classed as functional. The method, boiled down:
as §1

Test [21] concerns Pseudomonas aeruginosa. The test is described as follows: Antibacterial activity against Pseudomonas aeruginosa in presence of 50 mM NaCl. The test is classed as functional. The method, boiled down: (§3)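 P. aeruginosa PAO1 (1 × 10^5 CFU in 100 μl) in 10 mM potassium phosphate with 1% (vol/vol) Iso-Sensitest, pH 7.4, containing NaCl (0 to 200 mM). Challenged with peptide in doubling dilutions from 0 to 150 μg/ml at 37°C for 3 h, then plated for CFU. MBC (>99.99% killing) was determined at each NaCl concentration.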

The test system of test [22] is Pseudomonas aeruginosa. The test is described as follows: Antibacterial activity against Pseudomonas aeruginosa in presence of 100 mM NaCl. Type of test: functional. In outline:
as §3

In test [23] the test system is Pseudomonas aeruginosa. The test is described as follows: Antibacterial activity against Pseudomonas aeruginosa in presence of 200 mM NaCl. Type of test: functional. In outline:
as §3

The test system of test [24] is Pseudomonas aeruginosa. Kind of test: Antibacterial activity against Pseudomonas aeruginosa in presence of 150 mM NaCl. Type of test: functional. In outline: as §3

Consider `CC[C@H](C)[C@H](NC(=O)CNC(=O)CNC(=O)[C@H](CC(N)=O)NC(=O)[C@H](CCCNC(=N)N)NC(=O)[C@@H](NC(=O)[C@H](CS)NC(=O)[C@@H](NC(=O)[C@@H](NC(=O)[C@@H]1CCCN1C(=O)[C@@H](N)CC(=O)O)C(C)C)[C@@H](C)O)[C@@H](C)CC)C(=O)N[C@@H](CS)C(=O)N[C@@H](CCC(N)=O)C(=O)N[C@@H](Cc1ccc(O)cc1)C(=O)N[C@@H](CCCNC(=N)N)C(=O)N[C@@H](CS)C(=O)N[C@H](C(=O)NCC(=O)N[C@@H](CC(C)C)C(=O)N[C@@H](CCCNC(=N)N)C(=O)N[C@@H](Cc1cnc[nH]1)C(=O)N[C@@H](CCCCN)C(=O)N[C@H](C(=O)NCC(=O)N[C@H](C(=O)N[C@@H](CS)C(=O)NCC(=O)N[C@@H](CO)C(=O)N1CCC[C@H]1C(=O)N[C@@H](Cc1ccccc1)C(=O)N[C@@H](CCCCN)C(=O)N[C@@H](CS)C(=O)N[C@@H](CS)C(=O)N[C@@H](CCCCN)C(=O)O)[C@@H](C)O)[C@@H](C)CC)[C@@H](C)CC` (H-DPVTCIRNGGICQYRCIGLRHKIGTCGSPFKCCK-OH), for which the MBC is > 100 µg/mL in test [1]; > 100 µg/mL in test [2]; > 100 µg/mL in [3]; > 100 µg/mL in test [4]; > 100 µg/mL in test [5]; 50 µg/mL (≈ 13.4 µM) in [6]. The MBC in [7] is 100 µg/mL (≈ 26.8 µM); in test [8], 50 µg/mL (≈ 13.4 µM); in test [9], > 100 µg/mL; in [10], > 100 µg/mL; in test [11], 12.5 µg/mL (≈ 3.35 µM); in test [12], > 100 µg/mL. Also, the MBC in test [13] is > 100 µg/mL; in test [14], 100 µg/mL (≈ 26.8 µM); in test [15], 100 µg/mL (≈ 26.8 µM); in [16] it was > 100 µg/mL; in test [17], > 100 µg/mL; in [18], 25 µg/mL (≈ 6.71 µM). For the same compound, the MBC in test [19] and in [20] was > 100 µg/mL throughout.
Turning to `CC[C@H](C)[C@H](NC(=O)CNC(=O)CNC(=O)[C@H](CC(N)=O)NC(=O)[C@H](CCCNC(=N)N)NC(=O)[C@@H](NC(=O)[C@H](Cc1ccc(O)cc1)NC(=O)[C@@H](NC(=O)[C@@H](NC(=O)[C@@H]1CCCN1C(=O)[C@@H](N)CC(=O)O)C(C)C)[C@@H](C)O)[C@@H](C)CC)C(=O)N[C@@H](CS)C(=O)N[C@@H](CCC(N)=O)C(=O)N[C@@H](Cc1ccc(O)cc1)C(=O)N[C@@H](CCCNC(=N)N)C(=O)N[C@@H](CS)C(=O)N[C@H](C(=O)NCC(=O)N[C@@H](CC(C)C)C(=O)N[C@@H](CCCNC(=N)N)C(=O)N[C@@H](Cc1cnc[nH]1)C(=O)N[C@@H](CCCCN)C(=O)N[C@H](C(=O)NCC(=O)N[C@H](C(=O)N[C@@H](CS)C(=O)NCC(=O)N[C@@H](CO)C(=O)N1CCC[C@H]1C(=O)N[C@@H](Cc1ccccc1)C(=O)N[C@@H](CCCCN)C(=O)N[C@@H](CS)C(=O)N[C@@H](CS)C(=O)N[C@@H](CCCCN)C(=O)O)[C@@H](C)O)[C@@H](C)CC)[C@@H](C)CC` (H-DPVTYIRNGGICQYRCIGLRHKIGTCGSPFKCCK-OH), the MBC in test [1] was determined as 6 µg/mL (≈ 1.58 µM); in [2] it was 10 µg/mL (≈ 2.64 µM); in test [3], 8 µg/mL (≈ 2.11 µM); in [4], 6 µg/mL (≈ 1.58 µM); in test [5], 6 µg/mL (≈ 1.58 µM); in [6] it was 6 µg/mL (≈ 1.58 µM). Also, the MBC in [7] was 6 µg/mL (≈ 1.58 µM); in test [8], 6 µg/mL (≈ 1.58 µM); in [9] it was 3 µg/mL (≈ 0.792 µM); in test [10], 12.5 µg/mL (≈ 3.3 µM); in test [11], 3 µg/mL (≈ 0.792 µM); in [12], > 100 µg/mL. Besides, the MBC in [13] is 3 µg/mL (≈ 0.792 µM); in test [14] it was 6 µg/mL (≈ 1.58 µM); in [15] it was 6 µg/mL (≈ 1.58 µM); in test [16], 6 µg/mL (≈ 1.58 µM); in test [17], 3 µg/mL (≈ 0.792 µM); in [18], 3 µg/mL (≈ 0.792 µM). Further, the MBC in [19] was > 100 µg/mL; in test [20] it was 6 µg/mL (≈ 1.58 µM).
For the compound H-DPVTYIRNGGIAQYRAIGLRHKIGTAGSPFKCAK-OH, the MBC in test [21] was found to be 25 µg/mL; in test [22] it was 25 µg/mL; in [23], 50 µg/mL; in test [24] it was 50 µg/mL.
Turning to POLYMYXIN B, the MBC in [1] was 32 µg/mL; in test [2], 256 µg/mL; in test [3], 0.25 µg/mL; in [5] it was 1 µg/mL; in [6], 1 µg/mL; in [7] it was 0.5 µg/mL. The MBC was 0.5 µg/mL in [8]; 32 µg/mL in test [10]; 1 µg/mL in test [11]; > 512 µg/mL in test [12]; > 512 µg/mL in test [13]; 1 µg/mL in test [14]. In addition, the MBC in [15] is 256 µg/mL; in test [16], 0.12 µg/mL; in test [17], 128 µg/mL; in [18], > 512 µg/mL; in [19] it was > 512 µg/mL; in [20], 64 µg/mL.
